Laboratory results reported in ChEMBL document CHEMBL2331117 (J Med Chem, 2013).

What was measured:
[1] = Plasma concentration in athymic mouse plasma xenografted with human PC3 cells at 100 mg/kg, po after 4 hrs; format: ADME, organism-based, PC-3; design: dose 100 mg/kg, route oral
[2] = AUC (0 to infinity) in CD rat at 3 mg/kg, po; format: ADME, organism-based; design: time infinity, dose 3 mg/kg, route oral; details: plasma
Summary of the method: (§1)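 Single-dose PK: female athymic nude mice (10 mg/kg), female CD rats and male beagle dogs (3 mg/kg), male cynomolgus monkeys (3 mg/kg), given iv and by oral gavage. Solution in EPW (5% ethanol/45% PEG400/water), with 1:2 HCl (m/m) for mouse, rat and dog and 1:1.5 HCl (m/m) for monkey. Plasma levels followed over 24 h.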

[3] = AUC (0 to infinity) in athymic nude mouse at 10 mg/kg, iv; format: ADME, organism-based; design: time infinity, dose 10 mg/kg, route intravenous; details: plasma; summary of the method: as §1
[4] = Drug uptake in tumor of athymic mouse xenografted with human PC3 cells at 100 mg/kg, po after 32 hrs; format: ADME, organism-based, Neoplasm, PC-3; design: dose 100 mg/kg, route oral; details: in vivo, BLD = below limit of detection
Summary of the method: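 PC-3 cells (3 × 10⁶, passages 10–14, in ice-cold HBSS) were implanted sc in 5–8 week old male nude mice. Tumors of 200–500 mg received a single oral 100 mg/kg dose. Plasma and tumor were collected at 1, 4, 8, 16, 24 and 32 h and homogenized in buffer. Lysates were pooled per group (n = 5), and phospho-proteins were measured by Western blot normalized to α-tubulin.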

Mus musculus [5] = experiment: In vivo inhibition of mTORC2-mediated phosphorylation of AKT at serine 473 in human MCF7 cells xenografted into athymic nude mouse at 100 mg/kg, po after 16 hrs by Western blotting analysis relative to control; format: functional; details: MCF7, 16 h
Summary of the method: (§2)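 MCF-7 cells (DMEM, 10% FBS) were implanted subcutaneously at 5 × 10^6 cells in 50% cold HBSS/50% growth-factor-reduced matrigel into the hindflank of 5−8 week old female nude mice. At tumor size 40−150 mg, mice received a single oral dose of 100 mg/kg. Tumor lysates were pooled per group. Phospho-AKT (S473, T308), p70S6K (T389), S6 (S240/244) and 4E-BP1 (T37/46) were measured by Western blot normalized to α-tubulin.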

[6] = molecular target: DNA-dependent protein kinase catalytic subunit (Homo sapiens, UniProt P78527); experiment: Inhibition of DNA-PK (unknown origin)
[7] = Cmax in athymic nude mouse at 10 mg/kg, iv; format: ADME, organism-based; design: dose 10 mg/kg, route intravenous; details: in vivo; summary of the method: as §1
[8] = molecular target: Mast/stem cell growth factor receptor Kit (Homo sapiens, UniProt P10721); experiment: Inhibition of KIT (unknown origin)
[9] = Metabolic stability in dog liver microsomes after 30 mins; format: ADME, Canis lupus familiaris, Microsome; details: read-out: Stability
Mus musculus [10] = experiment: In vivo inhibition of mTORC1-mediated phosphorylation of 4EBP1 at ([…]) in human PC3 cells xenografted into athymic nude mouse at 100 mg/kg, po after 16 hrs by Western blotting analysis relative to control; format: functional; details: PC-3, 16 h
Summary of the method: (§3)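 PC-3 cells grown in DMEM with 20% FBS were implanted subcutaneously at 3 × 10^6 cells in ice-cold HBSS into the hindflank of 5−8 week old male nude mice. At tumor size 200−500 mg, mice received a single oral dose of 100 mg/kg. Plasma and tumors were collected at 1, 4, 8, 16, 24 and 32 h. Tumor lysates from each group (n = 5) were pooled. Phospho-proteins were quantified by Western blot and normalized to α-tubulin.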

Mus musculus [11] = experiment: In vivo inhibition of mTORC2-mediated phosphorylation of AKT at […] in human MCF7 cells xenografted into athymic nude mouse at 100 mg/kg, po after 16 hrs by Western blotting analysis relative to control; format: functional; details: MCF7, 16 h; summary of the method: as §2
CDK3/cyclin E = CDK3/cyclin E (Homo sapiens, UniProt O96020+P24864+Q00526); experiment: Inhibition of CDK3/Cyclin E (unknown origin); format: protein-complex assay
Mus musculus [12] = experiment: In vivo inhibition of mTORC1-mediated phosphorylation of p70S6K at […] in human PC3 cells xenografted into athymic nude mouse at 100 mg/kg, po after 4 hrs by Western blotting analysis relative to control; format: functional; details: PC-3, 4 h; summary of the method: as §3
MCF7 = experiment: Antitumor activity against human MCF7 cells xenografted in athymic nude mouse at 50 mg/kg, po qd for 14 days relative to control; format: functional
Summary of the method: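 Female athymic nude (NCr) mice, 5–8 weeks old, bearing subcutaneous MCF-7 tumors staged at 100–200 mg. Compound given orally qd for 14 days at 50 or 100 mg/kg as a solution/fine suspension in water with a 1:1 molar ratio of 1 N HCl. Caliper tumor mass = length × width²/2, measured twice weekly; body mass recorded daily.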

[13] = Plasma protein binding in human at 5 uM; format: ADME, cell-free; details: read-out: PPB (converted)
[14] = Cmax in cynomolgus monkey at 3 mg/kg, po; format: ADME, organism-based, Macaca fascicularis; design: dose 3 mg/kg, route oral; details: in vivo; summary of the method: as §1
[15] = molecular target: Heat shock protein HSP 90-beta (Homo sapiens, UniProt P08238); experiment: Inhibition of HSP90 (unknown origin)
Mus musculus [16] = experiment: In vivo inhibition of mTORC1-mediated phosphorylation of pS6 at (serine 240/244) in human PC3 cells xenografted into athymic nude mouse at 100 mg/kg, po after 8 hrs by Western blotting analysis relative to control; format: functional; details: PC-3, 8 h; summary of the method: as §3
Mus musculus [17] = experiment: In vivo inhibition of mTORC1-mediated phosphorylation of 4EBP1 at ([…]) in human PC3 cells xenografted into athymic nude mouse at 100 mg/kg, po after 24 hrs by Western blotting analysis relative to control; format: functional; details: PC-3, 24 h; summary of the method: as §3
[18] = molecular target: RAF proto-oncogene serine/threonine-protein kinase (Homo sapiens, UniProt P04049); experiment: Inhibition of cRAF (unknown origin)
Mus musculus [19] = experiment: Toxicity in athymic nude mouse assessed as body weight gain at 50 mg/kg, po relative to control; format: organism-based; design: dose 50 mg/kg, route oral; details: in vivo
[20] = molecular target: RAC-alpha serine/threonine-protein kinase (Homo sapiens, UniProt P31749); experiment: Inhibition of AKT1 (unknown origin)
[21] = Tmax in cynomolgus monkey at 3 mg/kg, po; format: ADME, organism-based, Macaca fascicularis; design: dose 3 mg/kg, route oral; details: in vivo
[22] = Drug uptake in tumor of athymic mouse xenografted with human MCF7 cells at 100 mg/kg, po after 1 hr; format: ADME, organism-based, Neoplasm; design: dose 100 mg/kg, route oral; details: read-out: Drug uptake
[23] = Volume of distribution at steady state in cynomolgus monkey at 3 mg/kg, iv; format: ADME, organism-based, Macaca fascicularis; design: dose 3 mg/kg, route intravenous; details: in vivo, read-out: Vdss
Mus musculus [24] = experiment: In vivo inhibition of mTORC2-mediated phosphorylation of AKT at serine 473 in human MCF7 cells xenografted into athymic nude mouse at 100 mg/kg, po after 4 hrs by Western blotting analysis relative to control; format: functional; details: MCF7, 4 h; summary of the method: as §2
Mus musculus [25] = experiment: In vivo inhibition of mTORC1-mediated phosphorylation of 4EBP1 at ([…]) in human MCF7 cells xenografted into athymic nude mouse at 100 mg/kg, po after 32 hrs by Western blotting analysis relative to control; format: functional; details: MCF7, 32 h
[26] = Plasma concentration in athymic mouse plasma xenografted with human MCF7 cells at 100 mg/kg, po after 1 hr; format: ADME, organism-based; design: dose 100 mg/kg, route oral
Summary of the method: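 MCF-7 cells (5 × 10^6, in 50% cold HBSS/50% growth-factor-reduced matrigel) were implanted subcutaneously in the hindflank of 5–8 week old female nude mice. At 40–150 mg tumour size, mice received a single oral dose of 100 mg/kg, and plasma was sampled at the listed times after dosing.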

[27] = Drug uptake in tumor of athymic mouse xenografted with human MCF7 cells at 100 mg/kg, po after 8 hrs; format: ADME, organism-based, Neoplasm; design: dose 100 mg/kg, route oral; details: read-out: Drug uptake

Chain of Heat shock protein HSP 90-beta (P08238 whole entry): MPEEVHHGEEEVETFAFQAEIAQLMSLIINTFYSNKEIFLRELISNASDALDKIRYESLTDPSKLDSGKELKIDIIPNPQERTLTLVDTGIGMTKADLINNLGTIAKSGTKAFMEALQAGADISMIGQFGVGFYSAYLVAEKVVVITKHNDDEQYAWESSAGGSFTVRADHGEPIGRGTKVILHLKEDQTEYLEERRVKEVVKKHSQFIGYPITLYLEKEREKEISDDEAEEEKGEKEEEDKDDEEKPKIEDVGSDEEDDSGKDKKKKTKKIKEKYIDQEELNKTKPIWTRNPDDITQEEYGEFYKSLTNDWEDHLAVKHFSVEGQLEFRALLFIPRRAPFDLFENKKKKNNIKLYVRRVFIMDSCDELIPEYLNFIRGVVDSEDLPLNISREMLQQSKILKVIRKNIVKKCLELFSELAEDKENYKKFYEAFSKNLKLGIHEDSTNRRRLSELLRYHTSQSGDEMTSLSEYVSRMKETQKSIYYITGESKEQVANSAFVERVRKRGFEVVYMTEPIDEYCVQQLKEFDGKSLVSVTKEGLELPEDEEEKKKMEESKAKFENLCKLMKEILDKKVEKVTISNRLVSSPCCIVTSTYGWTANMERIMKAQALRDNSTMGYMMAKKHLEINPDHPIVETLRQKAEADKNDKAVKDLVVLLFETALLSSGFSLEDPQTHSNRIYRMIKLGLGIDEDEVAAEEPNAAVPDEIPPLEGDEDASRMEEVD
Chain of CDK3/cyclin E (P24864 whole entry): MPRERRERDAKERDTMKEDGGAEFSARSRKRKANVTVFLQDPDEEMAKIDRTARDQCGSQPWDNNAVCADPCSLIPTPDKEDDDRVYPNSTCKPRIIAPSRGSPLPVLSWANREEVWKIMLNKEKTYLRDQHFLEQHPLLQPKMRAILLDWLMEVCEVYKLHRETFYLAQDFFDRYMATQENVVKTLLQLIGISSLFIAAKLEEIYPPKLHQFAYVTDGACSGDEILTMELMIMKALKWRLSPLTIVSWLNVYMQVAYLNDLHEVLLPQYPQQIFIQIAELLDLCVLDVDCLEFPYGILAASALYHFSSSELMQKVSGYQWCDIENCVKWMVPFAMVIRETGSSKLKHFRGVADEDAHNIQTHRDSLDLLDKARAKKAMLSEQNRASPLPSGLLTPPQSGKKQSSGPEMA
Chain of CDK3/cyclin E (O96020 whole entry): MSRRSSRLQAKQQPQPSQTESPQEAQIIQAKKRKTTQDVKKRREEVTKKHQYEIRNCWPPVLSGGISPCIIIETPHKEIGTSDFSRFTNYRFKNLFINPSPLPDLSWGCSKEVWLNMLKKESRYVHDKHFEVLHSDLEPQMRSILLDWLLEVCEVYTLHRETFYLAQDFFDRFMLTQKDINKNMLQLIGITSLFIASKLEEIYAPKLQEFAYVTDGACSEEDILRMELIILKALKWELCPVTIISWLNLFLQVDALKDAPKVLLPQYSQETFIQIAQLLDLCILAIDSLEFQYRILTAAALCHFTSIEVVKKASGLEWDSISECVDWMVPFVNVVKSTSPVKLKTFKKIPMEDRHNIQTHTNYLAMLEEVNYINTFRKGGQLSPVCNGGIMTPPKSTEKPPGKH
Chain of CDK3/cyclin E (Q00526 whole entry): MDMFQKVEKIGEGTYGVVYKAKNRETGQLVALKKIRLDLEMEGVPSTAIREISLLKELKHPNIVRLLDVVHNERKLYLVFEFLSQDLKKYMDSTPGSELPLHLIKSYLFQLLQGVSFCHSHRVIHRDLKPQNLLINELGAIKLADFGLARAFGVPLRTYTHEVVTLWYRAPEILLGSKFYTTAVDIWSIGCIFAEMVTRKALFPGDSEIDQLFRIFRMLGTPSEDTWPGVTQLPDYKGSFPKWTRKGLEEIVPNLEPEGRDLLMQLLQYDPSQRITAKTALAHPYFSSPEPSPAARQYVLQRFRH
Chain of RAF proto-oncogene serine/threonine-protein kinase (P04049 whole entry): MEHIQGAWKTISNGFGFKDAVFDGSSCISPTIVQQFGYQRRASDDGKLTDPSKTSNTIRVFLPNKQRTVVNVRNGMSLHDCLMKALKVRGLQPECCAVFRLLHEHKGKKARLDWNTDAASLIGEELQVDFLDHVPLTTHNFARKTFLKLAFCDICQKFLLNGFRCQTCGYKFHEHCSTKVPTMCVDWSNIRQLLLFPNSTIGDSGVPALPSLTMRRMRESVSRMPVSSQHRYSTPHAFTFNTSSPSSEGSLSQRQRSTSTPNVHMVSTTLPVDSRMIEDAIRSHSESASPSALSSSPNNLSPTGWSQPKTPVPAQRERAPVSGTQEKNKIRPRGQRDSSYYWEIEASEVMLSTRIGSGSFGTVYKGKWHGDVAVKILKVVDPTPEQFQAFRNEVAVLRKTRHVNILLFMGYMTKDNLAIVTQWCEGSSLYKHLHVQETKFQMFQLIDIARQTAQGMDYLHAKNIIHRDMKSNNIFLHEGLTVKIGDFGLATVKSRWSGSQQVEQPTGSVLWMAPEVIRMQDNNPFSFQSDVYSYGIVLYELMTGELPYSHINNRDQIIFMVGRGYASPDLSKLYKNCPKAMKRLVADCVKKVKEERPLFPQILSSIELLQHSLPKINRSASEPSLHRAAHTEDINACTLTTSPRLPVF
Chain of Mast/stem cell growth factor receptor Kit (P10721 whole entry): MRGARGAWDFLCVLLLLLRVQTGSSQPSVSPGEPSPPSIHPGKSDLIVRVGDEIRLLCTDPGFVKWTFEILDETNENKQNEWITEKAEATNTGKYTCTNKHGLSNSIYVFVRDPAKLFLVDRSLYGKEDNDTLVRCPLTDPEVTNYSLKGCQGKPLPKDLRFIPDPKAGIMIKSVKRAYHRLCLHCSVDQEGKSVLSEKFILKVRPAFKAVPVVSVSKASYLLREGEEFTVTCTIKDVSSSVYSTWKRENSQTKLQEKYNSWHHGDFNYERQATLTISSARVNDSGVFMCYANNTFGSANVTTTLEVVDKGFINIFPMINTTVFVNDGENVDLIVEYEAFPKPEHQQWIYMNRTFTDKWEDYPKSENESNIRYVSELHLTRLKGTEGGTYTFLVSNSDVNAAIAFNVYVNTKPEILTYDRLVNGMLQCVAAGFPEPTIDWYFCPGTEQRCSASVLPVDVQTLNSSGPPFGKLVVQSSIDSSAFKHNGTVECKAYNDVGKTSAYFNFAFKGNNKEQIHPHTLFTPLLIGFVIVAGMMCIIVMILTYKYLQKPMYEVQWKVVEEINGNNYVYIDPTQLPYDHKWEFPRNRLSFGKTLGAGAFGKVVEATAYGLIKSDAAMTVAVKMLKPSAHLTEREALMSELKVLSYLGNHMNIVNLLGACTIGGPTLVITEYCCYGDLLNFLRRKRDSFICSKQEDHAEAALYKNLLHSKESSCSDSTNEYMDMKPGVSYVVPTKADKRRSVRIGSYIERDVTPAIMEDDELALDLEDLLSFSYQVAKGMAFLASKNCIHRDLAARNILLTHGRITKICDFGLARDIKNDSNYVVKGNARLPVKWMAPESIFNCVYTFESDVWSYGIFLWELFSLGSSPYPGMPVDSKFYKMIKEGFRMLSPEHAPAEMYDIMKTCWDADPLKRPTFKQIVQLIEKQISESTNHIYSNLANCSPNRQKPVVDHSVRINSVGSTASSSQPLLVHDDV
Chain of RAC-alpha serine/threonine-protein kinase (P31749 whole entry): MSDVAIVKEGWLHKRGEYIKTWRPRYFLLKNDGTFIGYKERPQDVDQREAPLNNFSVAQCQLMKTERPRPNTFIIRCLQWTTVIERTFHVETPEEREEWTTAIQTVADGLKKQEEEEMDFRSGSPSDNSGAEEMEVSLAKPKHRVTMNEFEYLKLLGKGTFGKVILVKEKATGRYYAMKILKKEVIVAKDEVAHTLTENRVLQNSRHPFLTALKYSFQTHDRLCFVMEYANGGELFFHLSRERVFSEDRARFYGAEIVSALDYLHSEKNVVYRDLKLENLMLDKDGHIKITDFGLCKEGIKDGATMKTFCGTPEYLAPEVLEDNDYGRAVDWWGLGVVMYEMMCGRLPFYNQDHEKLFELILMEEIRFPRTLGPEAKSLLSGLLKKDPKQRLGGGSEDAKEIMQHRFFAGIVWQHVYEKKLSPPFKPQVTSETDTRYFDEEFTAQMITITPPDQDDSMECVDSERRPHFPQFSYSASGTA

concentration at 4 h [1]: 21.3 µM
AUC(0-inf) [2]: 0.952 µM·h
AUC(0-inf) [3]: 8 µM·h
Drug uptake [4]: BLD
IC50 [6]: 8.83 µM
Cmax [7]: 9.14 µM
IC50 [8]: > 3.5 µM
remaining at 0.5 h [9]: 82%
IC50 (CDK3/cyclin E): > 10 µM
fraction unbound at 5 µM [13]: 0.14
Cmax [14]: 0.25 µM
IC50 [15]: > 3.5 µM
IC50 [18]: > 3.5 µM
IC50 [20]: > 3.5 µM
Tmax [21]: 2 h
concentration at 1 h [22]: 36.1 µM
Vd [23]: 6.42 L/kg
concentration at 1 h [26]: 34.4 µM
concentration at 8 h [27]: 16.6 µM
SMILES: Cc1c(C(=O)N2CCOc3ccc(-c4ccc(N)nc4)cc3C2)ccc(S(C)(=O)=O)c1F
inhibition in vivo at 100 mg/kg (Mus musculus [5]): 69%
inhibition in vivo at 100 mg/kg (Mus musculus [10]): 51%
inhibition in vivo at 100 mg/kg (Mus musculus [11]): 43%
inhibition in vivo at 100 mg/kg (Mus musculus [12]): 95%
Activity (MCF7): 22%
inhibition in vivo at 100 mg/kg (Mus musculus [16]): 91%
inhibition in vivo at 100 mg/kg (Mus musculus [17]): 19%
Activity (Mus musculus [19]): 2.2%
inhibition in vivo at 100 mg/kg (Mus musculus [24]): 87%
inhibition in vivo at 100 mg/kg (Mus musculus [25]): 3%
